From ChEMBL document CHEMBL2062435, “Synthesis and in vitro antibacterial activity of gemifloxacin derivatives containing a substituted benzyloxime moiety” (2012)

system: Klebsiella pneumoniae; assay: Antimicrobial activity against Klebsiella pneumoniae 10-2 after 18-24 hrs by two-fold serial dilution method; format: functional
Outline: (§1)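 Agar-medium twofold serial dilution against Gram-positive and Gram-negative strains; MIC taken as the lowest compound concentration giving complete inhibition of bacterial growth after incubation at 35 °C for 18-24 h.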

Q: `COc1ccc(CO/N=C2\CN(c3nc4c(cc3F)c(=O)c(C(=O)O)cn4C3CC3)CC2CN)c([N+](=O)[O-])c1OC.CS(=O)(=O)O` (racemic) was tested. Which MIC did it give?
A: > 128 µg/mL

system: Enterococcus faecalis; assay: Antimicrobial activity against Enterococcus faecalis 10-6 after 18-24 hrs by two-fold serial dilution method; format: functional; outline: as §1

Q: `COc1ccc(CO/N=C2\CN(c3nc4c(cc3F)c(=O)c(C(=O)O)cn4C3CC3)CC2CN)c([N+](=O)[O-])c1OC.CS(=O)(=O)O` (racemic) was tested. Which MIC did it give?
A: 4 µg/mL

system: Pseudomonas aeruginosa; assay: Antimicrobial activity against extended spectrum beta-lactamases-producing Pseudomonas aeruginosa 10-20 after 18-24 hrs by two-fold serial dilution method; format: functional; outline: as §1

Q: `COc1ccc(CO/N=C2\CN(c3nc4c(cc3F)c(=O)c(C(=O)O)cn4C3CC3)CC2CN)c([N+](=O)[O-])c1OC.CS(=O)(=O)O` (racemic) was tested. Which MIC did it give?
A: 0.25 µg/mL

system: Pseudomonas aeruginosa; assay: Antimicrobial activity against extended spectrum beta-lactamases-producing Pseudomonas aeruginosa 10-9 after 18-24 hrs by two-fold serial dilution method; format: functional; outline: as §1

Q: How did the MIC turn out when `COc1ccc(CO/N=C2\CN(c3nc4c(cc3F)c(=O)c(C(=O)O)cn4C3CC3)CC2CN)c([N+](=O)[O-])c1OC.CS(=O)(=O)O` (racemic) was run?
A: 16 µg/mL

system: Enterococcus faecium; assay: Antimicrobial activity against Enterococcus faecium 10-9 after 18-24 hrs by two-fold serial dilution method; format: functional; outline: as §1

Q: `COc1ccc(CO/N=C2\CN(c3nc4c(cc3F)c(=O)c(C(=O)O)cn4C3CC3)CC2CN)c([N+](=O)[O-])c1OC.CS(=O)(=O)O` (racemic) was tested. Which MIC did it give?
A: 4 µg/mL

system: Enterococcus faecalis; assay: Antimicrobial activity against Enterococcus faecalis 10-5 after 18-24 hrs by two-fold serial dilution method; format: functional; outline: as §1

Q: `COc1ccc(CO/N=C2\CN(c3nc4c(cc3F)c(=O)c(C(=O)O)cn4C3CC3)CC2CN)c([N+](=O)[O-])c1OC.CS(=O)(=O)O` (racemic) was tested. Which MIC did it give?
A: 1 µg/mL

system: Klebsiella pneumoniae; assay: Antimicrobial activity against Klebsiella pneumoniae 10-4 after 18-24 hrs by two-fold serial dilution method; format: functional; outline: as §1

Q: Which MIC does the source give for `COc1ccc(CO/N=C2\CN(c3nc4c(cc3F)c(=O)c(C(=O)O)cn4C3CC3)CC2CN)c([N+](=O)[O-])c1OC.CS(=O)(=O)O` (racemic) here?
A: > 128 µg/mL

system: Klebsiella pneumoniae; assay: Antimicrobial activity against extended spectrum beta-lactamases-producing Klebsiella pneumoniae 10-2 after 18-24 hrs by two-fold serial dilution method; format: functional; outline: as §1

Q: For `COc1ccc(CO/N=C2\CN(c3nc4c(cc3F)c(=O)c(C(=O)O)cn4C3CC3)CC2CN)c([N+](=O)[O-])c1OC.CS(=O)(=O)O` (racemic), which MIC is on record?
A: > 128 µg/mL

system: Streptococcus pneumoniae; assay: Antimicrobial activity against extended spectrum beta-lactamases-producing Streptococcus pneumoniae 10-1 after 18-24 hrs by two-fold serial dilution method; format: functional; outline: as §1

Q: How did the MIC turn out when `COc1ccc(CO/N=C2\CN(c3nc4c(cc3F)c(=O)c(C(=O)O)cn4C3CC3)CC2CN)c([N+](=O)[O-])c1OC.CS(=O)(=O)O` (racemic) was run?
A: 1 µg/mL

system: Escherichia coli; assay: Antimicrobial activity against extended spectrum beta-lactamases-producing Escherichia coli 10-2 after 18-24 hrs by two-fold serial dilution method; format: functional; outline: as §1

Q: With `COc1ccc(CO/N=C2\CN(c3nc4c(cc3F)c(=O)c(C(=O)O)cn4C3CC3)CC2CN)c([N+](=O)[O-])c1OC.CS(=O)(=O)O` (racemic) as the compound, how does the MIC read?
A: > 128 µg/mL

system: Staphylococcus epidermidis; assay: Antimicrobial activity against extended spectrum beta-lactamases-producing methicillin-sensitive Staphylococcus epidermidis 10-15 after 18-24 hrs by two-fold serial dilution method; format: functional; outline: as §1

Q: How did the MIC turn out when `COc1ccc(CO/N=C2\CN(c3nc4c(cc3F)c(=O)c(C(=O)O)cn4C3CC3)CC2CN)c([N+](=O)[O-])c1OC.CS(=O)(=O)O` (racemic) was run?
A: 4 µg/mL

system: Staphylococcus aureus; assay: Antimicrobial activity against extended spectrum beta-lactamases-producing methicillin-resistant Staphylococcus aureus 10-15 after 18-24 hrs by two-fold serial dilution method; format: functional
Outline: (§2)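 Agar twofold serial dilution MIC against clinical isolates. MIC was taken as the lowest concentration giving complete inhibition of bacterial growth after incubation at 35 °C for 18-24 h.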

Q: `COc1ccc(CO/N=C2\CN(c3nc4c(cc3F)c(=O)c(C(=O)O)cn4C3CC3)CC2CN)c([N+](=O)[O-])c1OC.CS(=O)(=O)O` (racemic) was tested. Which MIC did it give?
A: 1 µg/mL

system: Klebsiella pneumoniae; assay: Antimicrobial activity against extended spectrum beta-lactamases-producing Klebsiella pneumoniae 10-3 after 18-24 hrs by two-fold serial dilution method; format: functional; outline: as §1

Q: How did the MIC turn out when `COc1ccc(CO/N=C2\CN(c3nc4c(cc3F)c(=O)c(C(=O)O)cn4C3CC3)CC2CN)c([N+](=O)[O-])c1OC.CS(=O)(=O)O` (racemic) was run?
A: > 128 µg/mL

system: Escherichia coli; assay: Antimicrobial activity against Escherichia coli 10-3 after 18-24 hrs by two-fold serial dilution method; format: functional; outline: as §1

Q: How did the MIC turn out when `COc1ccc(CO/N=C2\CN(c3nc4c(cc3F)c(=O)c(C(=O)O)cn4C3CC3)CC2CN)c([N+](=O)[O-])c1OC.CS(=O)(=O)O` (racemic) was run?
A: 16 µg/mL

system: Pseudomonas aeruginosa; assay: Antimicrobial activity against extended spectrum beta-lactamases-producing Pseudomonas aeruginosa 10-18 after 18-24 hrs by two-fold serial dilution method; format: functional; outline: as §1

Q: `COc1ccc(CO/N=C2\CN(c3nc4c(cc3F)c(=O)c(C(=O)O)cn4C3CC3)CC2CN)c([N+](=O)[O-])c1OC.CS(=O)(=O)O` (racemic) was tested. Which MIC did it give?
A: 8 µg/mL

system: Escherichia coli; assay: Antimicrobial activity against Escherichia coli 10-2 after 18-24 hrs by two-fold serial dilution method; format: functional; outline: as §1

Q: Which MIC does the source give for `COc1ccc(CO/N=C2\CN(c3nc4c(cc3F)c(=O)c(C(=O)O)cn4C3CC3)CC2CN)c([N+](=O)[O-])c1OC.CS(=O)(=O)O` (racemic) here?
A: 8 µg/mL

system: Staphylococcus aureus; assay: Antimicrobial activity against extended spectrum beta-lactamases-producing methicillin-resistant Staphylococcus aureus 10-11 after 18-24 hrs by two-fold serial dilution method; format: functional; outline: as §2

Q: `COc1ccc(CO/N=C2\CN(c3nc4c(cc3F)c(=O)c(C(=O)O)cn4C3CC3)CC2CN)c([N+](=O)[O-])c1OC.CS(=O)(=O)O` (racemic) was tested. Which MIC did it give?
A: 2 µg/mL

system: Staphylococcus epidermidis; assay: Antimicrobial activity against extended spectrum beta-lactamases-producing methicillin-sensitive Staphylococcus epidermidis 10-13 after 18-24 hrs by two-fold serial dilution method; format: functional; outline: as §1

Q: For `COc1ccc(CO/N=C2\CN(c3nc4c(cc3F)c(=O)c(C(=O)O)cn4C3CC3)CC2CN)c([N+](=O)[O-])c1OC.CS(=O)(=O)O` (racemic), which MIC is on record?
A: 1 µg/mL
